Laboratory results: ChEMBL document CHEMBL4196137, “Abyssomicin Monomers and Dimers from the Marine-Derived Streptomyces koyangensis SCSIO 5802” (J Nat Prod, 2018)
In brackets after ≈: the same amount, converted by molar mass.

Assays:
[1] = system: Herpesviridae sp.; experiment: Antiviral activity against Herpes simplex virus assessed as inhibition of viral replication at 10 uM relative to control; assay type: functional
[2] = system: Staphylococcus aureus; experiment: Antimicrobial activity against methicillin-resistant Staphylococcus aureus isolate 1862 by two-fold serial dilution method; assay type: functional
Outline: (§1)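 MIC by 2-fold serial broth dilution in Mueller-Hinton broth, following CLSI standard methods; panel run alongside S. aureus ATCC 29213 and E. faecalis ATCC 29212.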

[3] = system: Staphylococcus aureus; experiment: Antimicrobial activity against methicillin-resistant Staphylococcus aureus isolate 699 by two-fold serial dilution method; assay type: functional; outline: as §1
[4] = system: Staphylococcus aureus; experiment: Antimicrobial activity against methicillin-resistant Staphylococcus aureus isolate shhs-A1 by two-fold serial dilution method; assay type: functional; outline: as §1
[5] = system: Enterococcus faecalis; experiment: Antimicrobial activity against Enterococcus faecalis ATCC 29212 by two-fold serial dilution method; assay type: functional; outline: as §1
[6] = system: Vesicular stomatitis virus; experiment: Antiviral activity against Vesicular stomatitis virus infected in African green monkey Vero cells after 16 hrs by fluorescence microscopy; assay type: functional, organism-based
[7] = system: Staphylococcus aureus; experiment: Antimicrobial activity against Staphylococcus aureus ATCC 29213 by two-fold serial dilution method; assay type: functional
Outline: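 MIC measured by 2-fold serial broth dilution in Mueller-Hinton broth, following CLSI standard methods.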

`C[C@H]1CC/C(O)=C2/C(=O)O[C@@]34C=C[C@]5(C1=O)[C@H](O)[C@@](C)(O[C@]235)[C@@H](C)C4` was tested. Which inhibition at 10 µM [1] did it give?
Its inhibition at 10 µM is 31%.

Which results are given for `C[C@H]1CC/C(O)=C2/C(=O)O[C@]34C[C@H](C)[C@]5(C)O[C@]23[C@H](C1=O)[C@@H](S[C@H]1[C@H]2[C@H](O)[C@@]3(C)O[C@@]67/C(=C(/O)CC[C@H](C)C(=O)[C@H]16)C(=O)O[C@@]27C[C@@H]3C)[C@H]4[C@@H]5O`?
MIC [2]: 16 µg/mL (≈ 22 µM); MIC [3]: 16 µg/mL (≈ 22 µM); MIC [4]: 16 µg/mL (≈ 22 µM); MIC [5]: 32 µg/mL (≈ 44 µM); IC50 [6]: 24 µM; MIC [7]: 32 µg/mL (≈ 44 µM)

For `C[C@H]1CCC(=O)C2=C3O[C@@]4(C)[C@@H](C)C[C@]3(OC2=O)[C@@H]([C@H](S[C@H]2[C@H]3[C@H](O)[C@@]5(C)O[C@@]67/C(=C(/O)CC[C@H](C)C(=O)[C@H]26)C(=O)O[C@@]37C[C@@H]5C)CC1=O)[C@@H]4O`, which MIC [2] is on record?
Its MIC is 16 µg/mL (≈ 22 µM).

What about the MIC [3] of the same compound?
The MIC was 16 µg/mL (≈ 22 µM).

And the MIC [4]?
The MIC was 16 µg/mL (≈ 22 µM).

And the MIC [5]?
The MIC was 32 µg/mL (≈ 44 µM).

And the IC50 [6]?
The IC50 was 19 µM.

What about the MIC [7] of the same compound?
Its MIC is 32 µg/mL (≈ 44 µM).

What does the source list for `CC1(C)S[C@@H]2[C@H](NC(=O)[C@H](N)c3ccccc3)C(=O)N2[C@H]1C(=O)O` [AMPICILLIN]?
MIC [2]: 0.125 µg/mL (≈ 0.358 µM); MIC [3]: 4 µg/mL (≈ 11.4 µM); MIC [4]: 64 µg/mL (≈ 183 µM); MIC [5]: 16 µg/mL (≈ 45.8 µM); MIC [7]: 0.25 µg/mL (≈ 0.715 µM)

What does the source list for `CN[C@H](CC(C)C)C(=O)N[C@H]1C(=O)N[C@@H](CC(N)=O)C(=O)N[C@H]2C(=O)N[C@H]3C(=O)N[C@H](C(=O)N[C@H](C(=O)O)c4cc(O)cc(O)c4-c4cc3ccc4O)[C@H](O)c3ccc(c(Cl)c3)Oc3cc2cc(c3O[C@@H]2O[C@H](CO)[C@@H](O)[C@H](O)[C@H]2O[C@H]2C[C@](C)(N)[C@H](O)[C@H](C)O2)Oc2ccc(cc2Cl)[C@H]1O` [VANCOMYCIN]?
MIC [2]: 0.125 µg/mL (≈ 0.0863 µM); MIC [3]: 0.125 µg/mL (≈ 0.0863 µM); MIC [5]: 0.25 µg/mL (≈ 0.173 µM); MIC [7]: 0.25 µg/mL (≈ 0.173 µM)
